Screening results from PubChem BioAssay.
A1 apoptosis 2: blocks A1, raising caspase activity. 24,000 tested, under 10 active. caspase activation, % (test concentration not listed). AID 2465. MEF A1-2A-BIM cells, caspase-Glo luminescence, 3 h; percent of clofoctol response, DMSO zero; in the data active = caspase activation above about 5.9%
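Test system – A1-2A-BIM-expressing MEF cells · Input – 2500 cells/well · Medium – RPMI-1640 growth medium with 10% FBS · Compound dosing – 50 nL pinned compound · Timing – 3 h compound exposure at 37 °C · Technique – Caspase-Glo luminescence (DEVD substrate) · Evaluation – Caspase-3/7 activity from luminescence increase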
INS-1E ATP HTS: rescue of cytokine-induced death in INS-1E beta cells; INS-1E cytokine-induced death, ATP luminescence, 48 h; normalised: neutral wells 0, positive control 100; protection from cytokine-induced ATP loss, % at 10 µM; 20,000 compounds, 0.1% hits; AID 488910;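 active = mean replicate protection from cytokine-induced ATP loss at least 50% and at least 75% of replicates each reaching 50%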
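Assay system: INS-1E rat cells / Quantity: 8000 cells per well / Medium: RPMI without phenol red, 5% FBS / Probe or stimulus: three-cytokine cocktail (IFN-γ, TNF-α, IL-1β) / Dosing: one compound concentration, pin transfer / Timing: 48 h co-treatment, 10 min post-lysis read / Technique: CellTiter-Glo luminescence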
T cruzi intra: intracellular Trypanosoma cruzi inhibition | intracellular Trypanosoma cruzi in host cells, plate reader | activity score (inhibition), % at 5.01 µM | 22,000 compounds, 4.9% hits | AID 651903; in the data active = activity score above about 55%;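 also: parasites and compound incubated about four days before reading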
A number is an active result; – = inactive; · = not tested or not shown. Only a selection was taken, and hits are over-represented in it overall.

SMILES | A1 apoptosis 2 | INS-1E ATP HTS | T cruzi intra
O=C(CCCCCCC(=O)N/N=C/c1ccc(OCCO)cc1)NO | · | 116 | –
CC(C)NC(=O)Nc1cccc2c1O[C@@H](CN(C)Cc1ccc3c(c1)OCO3)[C@H](C)CN([C@H](C)CO)C2=O | – | – | –
C[C@H](CO)N1C[C@H](C)[C@H](CN(C)Cc2ccc(Oc3ccccc3)cc2)Oc2ccc(NC(=O)Nc3ccccc3)cc2CC1=O | · | – | –
C[C@H](CO)N1C[C@H](C)[C@@H](CN(C)C(=O)Nc2ccc3c(c2)OCO3)Oc2ccc(NS(C)(=O)=O)cc2C1=O | – | – | –
C[C@@H]1CN([C@H](C)CO)C(=O)c2cccc(NC(=O)CCCCCC(=O)Nc3ccccc3N)c2O[C@@H]1CN(C)Cc1ccccc1 | · | – | –
O=C(CCCCC(=O)N/N=C/c1cc(O)ccc1O)NO | – | – | –
C[C@@H]1CCCCO[C@@H](CN(C)C)[C@H](C)CN([C@H](C)CO)C(=O)c2cc(NC(=O)Nc3ccc(F)cc3)ccc2O1 | – | · | ·
Cc1cccc(CN(C)C[C@@H]2Oc3ncc(-c4ccccc4)cc3C(=O)N([C@H](C)CO)C[C@@H]2C)c1 | – | · | –
C[C@@H]1CN([C@@H](C)CO)C(=O)Cc2cc(NC(=O)Nc3ccccc3)ccc2O[C@@H]1CN(C)Cc1ccc(Cl)c(Cl)c1 | · | – | 68
C[C@@H]1CN([C@H](C)CO)C(=O)c2cccc(NC(=O)Nc3ccc(C(F)(F)F)cc3)c2O[C@@H]1CN(C)Cc1ccc(-c2ccccc2)cc1 | – | – | –
C[C@@H]1CN([C@H](C)CO)C(=O)Cc2cc(NC(=O)Cn3cnnn3)ccc2O[C@H]1CN(C)S(=O)(=O)c1ccc(F)cc1 | – | – | –
Cc1ccc(S(=O)(=O)Nc2ccc3c(c2)C(=O)N([C@@H](C)CO)C[C@H](C)[C@H](CN(C)Cc2ccc(Cl)c(Cl)c2)O3)cc1 | – | · | 14
COc1ccc([Si](C)(C)[C@H]2[C@H](CCO)O[C@@]3(C(=O)N(c4ccccc4)c4ccccc43)[C@@H]2C)cc1 | – | · | ·
Cc1noc(C)c1S(=O)(=O)Nc1cccc2c1O[C@@H](CN(C)Cc1ccc(C(=O)Nc3ccccc3N)cc1)[C@@H](C)CN([C@@H](C)CO)C2=O | – | – | 66
C[C@H](CO)N1C[C@H](C)[C@H](CN(C)Cc2ccc(C(F)(F)F)cc2)Oc2ccc(NC(=O)c3ccncc3)cc2CC1=O | – | – | –
COc1ccc(S(=O)(=O)Nc2ccc3c(c2)CC(=O)N([C@H](C)CO)C[C@H](C)[C@@H](CN(C)S(=O)(=O)c2cccs2)O3)cc1 | – | · | ·
C[C@H](CO)N1C[C@H](C)[C@@H](CN(C)Cc2ccc(Oc3ccccc3)cc2)Oc2c(NC(=O)CCCCCC(=O)Nc3ccccc3N)cccc2C1=O | – | · | ·
Cc1noc(C)c1S(=O)(=O)Nc1cccc2c1O[C@H](CN(C)S(C)(=O)=O)[C@H](C)CN([C@H](C)CO)C2=O | – | – | –
C[C@@H]1CN([C@H](C)CO)C(=O)c2cccc(NC(=O)Nc3cccc4ccccc34)c2O[C@@H]1CN(C)Cc1ccc(Cl)c(Cl)c1 | – | – | –
C[C@@H]1CN([C@@H](C)CO)C(=O)c2cc(NC(=O)Nc3cccc4ccccc34)ccc2O[C@@H](C)CCCCO[C@H]1CN(C)Cc1ccc2c(c1)OCO2 | – | · | ·
C[C@@H]1CN([C@@H](C)CO)C(=O)Cc2cc(NC(=O)Nc3ccc(C(F)(F)F)cc3)ccc2O[C@H]1CN(C)Cc1ccccc1 | – | · | ·
C[C@@H]1CCCCO[C@@H](CN(C)C(=O)Nc2ccc(C(F)(F)F)cc2)[C@@H](C)CN([C@H](C)CO)C(=O)c2cc(NC(=O)Nc3ccc4c(c3)OCO4)ccc2O1 | – | – | 66.7
C[C@H]1CCCCO[C@@H](CN(C)Cc2ccc3c(c2)OCO3)[C@@H](C)CN([C@@H](C)CO)C(=O)c2cc(NC(=O)CCC(F)(F)F)ccc2O1 | – | · | ·
C[C@H](CO)N1C[C@H](C)[C@H](CN(C)S(=O)(=O)c2ccc(Cl)cc2)Oc2c(NC(=O)CCCCCC(=O)Nc3ccccc3N)cccc2C1=O | – | – | 73.7
C[C@H](CO)N1C[C@H](C)[C@H](CN(C)S(=O)(=O)c2cccs2)Oc2c(NC(=O)Nc3ccc(C(F)(F)F)cc3)cccc2C1=O | – | – | 83.8
C[C@@H]1CN([C@H](C)CO)C(=O)c2cccc(NC(=O)CCCCCC(=O)Nc3ccccc3N)c2O[C@H]1CN(C)CC1CC1 | · | – | 59
C[C@@H]1CN([C@@H](C)CO)C(=O)c2cccc(NC(=O)Nc3ccc(C(F)(F)F)cc3)c2O[C@H]1CN(C)S(=O)(=O)c1ccc(Cl)cc1 | – | – | 79.8
C[C@@H]1CN([C@@H](C)CO)C(=O)Cc2cc(NC(=O)Nc3ccc(C(F)(F)F)cc3)ccc2O[C@H]1CN(C)Cc1ccc(C(F)(F)F)cc1 | – | · | ·
